How the values were obtained:
mCB2 receptor = mCB2 receptor (Mus musculus, UniProt P47936); test: Photolabeling of mCB2; format: binding; conditions: HEK293 cell membranes expressing mCB2, photoactivated
Procedure, shortened: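 Compound-free membranes were run in parallel as control. Incubated 30 min at 37°C, then UV-irradiated at 365 nm for 1 h on ice. Washed with 1% BSA TME, then plain TME. Followed by [3H]CP-55940 saturation binding.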

hCB2 = hCB2 (Homo sapiens, UniProt P34972); test: Photolabeling of hCB2; format: binding
Chain of hCB2 (P34972 whole entry): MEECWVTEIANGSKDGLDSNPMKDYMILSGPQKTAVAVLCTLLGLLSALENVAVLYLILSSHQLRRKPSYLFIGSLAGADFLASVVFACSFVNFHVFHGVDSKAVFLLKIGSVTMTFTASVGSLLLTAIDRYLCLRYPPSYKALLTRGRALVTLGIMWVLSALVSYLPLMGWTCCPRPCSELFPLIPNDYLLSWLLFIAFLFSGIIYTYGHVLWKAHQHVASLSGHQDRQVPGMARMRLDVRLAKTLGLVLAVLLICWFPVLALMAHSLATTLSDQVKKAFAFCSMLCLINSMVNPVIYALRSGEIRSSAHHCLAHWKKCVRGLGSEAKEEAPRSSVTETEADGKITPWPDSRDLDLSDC

Chain of mCB2 receptor (P47936 whole entry): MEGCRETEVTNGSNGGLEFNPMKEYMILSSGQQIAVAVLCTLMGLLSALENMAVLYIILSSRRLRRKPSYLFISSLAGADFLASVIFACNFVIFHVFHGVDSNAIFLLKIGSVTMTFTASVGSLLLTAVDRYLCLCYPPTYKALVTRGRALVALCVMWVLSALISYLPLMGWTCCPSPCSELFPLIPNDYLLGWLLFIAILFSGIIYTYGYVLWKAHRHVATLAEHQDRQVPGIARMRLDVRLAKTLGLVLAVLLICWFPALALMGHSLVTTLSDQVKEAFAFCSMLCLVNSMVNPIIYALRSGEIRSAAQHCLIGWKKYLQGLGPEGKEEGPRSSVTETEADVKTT

Structure (SMILES)	ability to photolabel the mCB2 receptor (mCB2 receptor)	extent of labeling of hCB2 (hCB2)
CC1(C)Oc2cc(C(=O)c3c[nH]c4ccccc34)cc(O)c2[C@@H]2C[C@H](O)CC[C@H]21 [Compound 50]	failed to label mCB2	
CC1(C)Oc2cc(C(=O)c3cccc(C(F)(F)F)c3)cc(O)c2[C@@H]2C[C@H](O)CC[C@H]21 [Compound 49]	also labeled, however, less effectively	30%
